Measured values: ChEMBL document CHEMBL1153232, “Synthesis and screening of a CaaL peptide library versus FTase reveals a surprising number of substrates” (Bioorg Med Chem Lett, 2010)
The source made the active and inactive calls. No cut-off for these calls is given here. Peptide text beside a SMILES is read from it. * marks the point of attachment. Dansyl = CN(C)c1cccc2c(S(=O)(=O)*)cccc12

What was measured:
[1] = target: Protein farnesyltransferase subunit beta (Homo sapiens) (UniProt P49356); assay: Substrate activity for FTase assessed as increase in fluorescence by spectrofluorimetry in presence of farnesyl diphosphate relative to DnGCVLS; parameters: concentration or dose not given beside the values
Chain of Protein farnesyltransferase subunit beta (Homo sapiens) (P49356 whole entry): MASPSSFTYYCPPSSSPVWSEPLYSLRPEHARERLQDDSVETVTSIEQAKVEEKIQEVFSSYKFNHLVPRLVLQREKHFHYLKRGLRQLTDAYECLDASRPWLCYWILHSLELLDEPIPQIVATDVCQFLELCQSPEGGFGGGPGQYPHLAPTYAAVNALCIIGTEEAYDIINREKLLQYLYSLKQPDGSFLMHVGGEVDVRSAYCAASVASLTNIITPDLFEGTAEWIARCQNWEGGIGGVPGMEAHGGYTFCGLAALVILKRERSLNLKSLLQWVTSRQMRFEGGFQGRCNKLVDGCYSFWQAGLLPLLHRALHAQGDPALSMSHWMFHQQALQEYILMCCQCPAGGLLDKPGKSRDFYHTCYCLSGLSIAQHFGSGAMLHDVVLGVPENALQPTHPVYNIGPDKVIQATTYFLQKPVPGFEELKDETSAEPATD

[2] = target: Protein farnesyltransferase subunit beta (Homo sapiens) (UniProt P49356); assay: Activity at FTase assessed as formation of farnesylated peptide after 60 mins by HPLC
Summary of the method: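 Peptide (3 μM) with 9 μM FPP and recombinant mammalian FTase (0.05 μM), incubated 60 min. HPLC scored conversion to farnesylated peptide: complete; nearly complete; 25% to 50%; less than 25%; no product.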

[3] = target: Protein farnesyltransferase subunit beta (Homo sapiens) (UniProt P49356); assay: Ratio of kcat to km for FTase in presence of farnesyl diphosphate
Summary of the method: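 Steady-state kinetics at saturating FPP (10 μM), 0.2-10 μM dansyl peptide, 20-100 nM FTase (at least 5-fold below peptide). Buffer: 50 mM HEPPSO pH 7.8, 5 mM TCEP, 5 mM MgCl2, 25 °C. Peptide preincubated 20 min in buffer, then FTase and FPP added. Fluorescence (ex 340, em 520 nm) followed over time and converted to kcat/KM.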

Row | Activity [1] | Activity [2] | Ratio [3] | SMILES
1 | 0% | inactive |  | CC(C)C[C@H](NC(=O)[C@H](CCC(N)=O)NC(=O)[C@H](CO)NC(=O)[C@H](CS)NC(=O)CNS(=O)(=O)c1cccc2c(N(C)C)cccc12)C(=O)O (Dansyl-GCSQL-OH)
2 | 0% |  |  | CC(C)C[C@H](NC(=O)[C@H](CC(C)C)NC(=O)[C@@H](NC(=O)[C@H](CS)NC(=O)CNS(=O)(=O)c1cccc2c(N(C)C)cccc12)[C@@H](C)O)C(=O)O (Dansyl-GCTLL-OH)
3 | 0% | inactive |  | CC(C)C[C@H](NC(=O)CNC(=O)[C@@H](NC(=O)[C@H](CS)NC(=O)CNS(=O)(=O)c1cccc2c(N(C)C)cccc12)C(C)C)C(=O)O (Dansyl-GCVGL-OH)
4 | < 5% |  |  | CC(C)C[C@H](NC(=O)[C@H](CC(C)C)NC(=O)[C@H](C)NC(=O)[C@H](CS)NC(=O)CNS(=O)(=O)c1cccc2c(N(C)C)cccc12)C(=O)O (Dansyl-GCALL-OH)
5 | 0% | inactive |  | CC(C)C[C@H](NC(=O)[C@H](CC(N)=O)NC(=O)[C@H](CCC(N)=O)NC(=O)[C@H](CS)NC(=O)CNS(=O)(=O)c1cccc2c(N(C)C)cccc12)C(=O)O (Dansyl-GCQNL-OH)
6 | 11% | Active | 7 mM⁻¹ s⁻¹ | CC(C)C[C@H](NC(=O)[C@@H](NC(=O)[C@H](CS)NC(=O)[C@H](CS)NC(=O)CNS(=O)(=O)c1cccc2c(N(C)C)cccc12)C(C)C)C(=O)O (Dansyl-GCCVL-OH)
7 | 0% | < 25% |  | CC(C)C[C@H](NC(=O)[C@H](CCC(N)=O)NC(=O)[C@H](CC(C)C)NC(=O)[C@H](CS)NC(=O)CNS(=O)(=O)c1cccc2c(N(C)C)cccc12)C(=O)O (Dansyl-GCLQL-OH)
8 | 0% | < 25% |  | CC(C)C[C@H](NC(=O)[C@H](CC(C)C)NC(=O)[C@H](CCC(N)=O)NC(=O)[C@H](CS)NC(=O)CNS(=O)(=O)c1cccc2c(N(C)C)cccc12)C(=O)O (Dansyl-GCQLL-OH)
9 | < 5% |  |  | CC(C)C[C@H](NC(=O)[C@H](CC(C)C)NC(=O)[C@H](CS)NC(=O)[C@H](CS)NC(=O)CNS(=O)(=O)c1cccc2c(N(C)C)cccc12)C(=O)O (Dansyl-GCCLL-OH)
10 | 0% | inactive |  | CC(C)C[C@H](NC(=O)[C@@H]1CCCN1C(=O)[C@H](Cc1cnc[nH]1)NC(=O)[C@H](CS)NC(=O)CNS(=O)(=O)c1cccc2c(N(C)C)cccc12)C(=O)O (Dansyl-GCHPL-OH)
11 | 0% | inactive |  | CSCC[C@H](NC(=O)[C@H](CS)NC(=O)CNS(=O)(=O)c1cccc2c(N(C)C)cccc12)C(=O)N[C@@H](CCC(=O)O)C(=O)N[C@@H](CC(C)C)C(=O)O (Dansyl-GCMEL-OH)
12 | 71% | Active | 27 mM⁻¹ s⁻¹ | CC[C@H](C)[C@H](NC(=O)[C@H](C)NC(=O)[C@H](CS)NC(=O)CNS(=O)(=O)c1cccc2c(N(C)C)cccc12)C(=O)N[C@@H](CC(C)C)C(=O)O (Dansyl-GCAIL-OH)
13 | 0% | inactive |  | CC(C)C[C@H](NC(=O)[C@H](Cc1ccc(O)cc1)NC(=O)[C@H](C)NC(=O)[C@H](CS)NC(=O)CNS(=O)(=O)c1cccc2c(N(C)C)cccc12)C(=O)O (Dansyl-GCAYL-OH)
14 | 0% | inactive |  | CC(C)C[C@H](NC(=O)[C@H](CCC(N)=O)NC(=O)CNC(=O)[C@H](CS)NC(=O)CNS(=O)(=O)c1cccc2c(N(C)C)cccc12)C(=O)O (Dansyl-GCGQL-OH)
15 | 0% | inactive |  | CC(C)C[C@H](NC(=O)CNC(=O)CNC(=O)[C@H](CS)NC(=O)CNS(=O)(=O)c1cccc2c(N(C)C)cccc12)C(=O)O (Dansyl-GCGGL-OH)
16 | 15% | Active | 8 mM⁻¹ s⁻¹ | CC[C@H](C)[C@H](NC(=O)[C@H](CS)NC(=O)CNS(=O)(=O)c1cccc2c(N(C)C)cccc12)C(=O)N[C@@H](CC(C)C)C(=O)N[C@@H](CC(C)C)C(=O)O (Dansyl-GCILL-OH)
17 | 18% | Active | 5 mM⁻¹ s⁻¹ | CC[C@H](C)[C@H](NC(=O)[C@H](CO)NC(=O)[C@H](CS)NC(=O)CNS(=O)(=O)c1cccc2c(N(C)C)cccc12)C(=O)N[C@@H](CC(C)C)C(=O)O (Dansyl-GCSIL-OH)
18 | < 5% |  |  | CC(C)C[C@H](NC(=O)[C@@H](NC(=O)[C@H](CC(C)C)NC(=O)[C@H](CS)NC(=O)CNS(=O)(=O)c1cccc2c(N(C)C)cccc12)C(C)C)C(=O)O (Dansyl-GCLVL-OH)
19 | 0% | inactive |  | CC(C)C[C@H](NC(=O)[C@H](CCCCN)NC(=O)[C@H](CCC(=O)O)NC(=O)[C@H](CS)NC(=O)CNS(=O)(=O)c1cccc2c(N(C)C)cccc12)C(=O)O (Dansyl-GCEKL-OH)
20 | 0% | inactive |  | CC(C)C[C@H](NC(=O)[C@@H](NC(=O)[C@H](CO)NC(=O)[C@H](CS)NC(=O)CNS(=O)(=O)c1cccc2c(N(C)C)cccc12)[C@@H](C)O)C(=O)O (Dansyl-GCSTL-OH)

Row | Activity [1] | Activity [2] | Ratio [3] | SMILES
21 | < 5% |  |  | CC(C)C[C@H](NC(=O)[C@H](CC(C)C)NC(=O)[C@H](CCCNC(=N)N)NC(=O)[C@H](CS)NC(=O)CNS(=O)(=O)c1cccc2c(N(C)C)cccc12)C(=O)O (Dansyl-GCRLL-OH)
22 | < 5% |  |  | CC[C@H](C)[C@H](NC(=O)[C@@H]1CCCN1C(=O)[C@H](CS)NC(=O)CNS(=O)(=O)c1cccc2c(N(C)C)cccc12)C(=O)N[C@@H](CC(C)C)C(=O)O (Dansyl-GCPIL-OH)
23 | < 5% |  |  | CC(C)C[C@H](NC(=O)[C@@H](NC(=O)[C@H](CCCCN)NC(=O)[C@H](CS)NC(=O)CNS(=O)(=O)c1cccc2c(N(C)C)cccc12)C(C)C)C(=O)O (Dansyl-GCKVL-OH)
24 | 0% | inactive |  | CC(C)C[C@H](NC(=O)[C@H](Cc1ccccc1)NC(=O)[C@H](CO)NC(=O)[C@H](CS)NC(=O)CNS(=O)(=O)c1cccc2c(N(C)C)cccc12)C(=O)O (Dansyl-GCSFL-OH)
25 | 61% | Active | 23 mM⁻¹ s⁻¹ | CC[C@H](C)[C@H](NC(=O)[C@H](CS)NC(=O)[C@H](CS)NC(=O)CNS(=O)(=O)c1cccc2c(N(C)C)cccc12)C(=O)N[C@@H](CC(C)C)C(=O)O (Dansyl-GCCIL-OH)
26 | 101% | Active | 43 mM⁻¹ s⁻¹ | CC[C@H](C)[C@H](NC(=O)[C@H](CS)NC(=O)CNS(=O)(=O)c1cccc2c(N(C)C)cccc12)C(=O)N[C@H](C(=O)N[C@@H](CC(C)C)C(=O)O)[C@@H](C)CC (Dansyl-GCIIL-OH)
27 | 0% | inactive |  | CC(C)C[C@H](NC(=O)CNC(=O)[C@H](CC(C)C)NC(=O)[C@H](CS)NC(=O)CNS(=O)(=O)c1cccc2c(N(C)C)cccc12)C(=O)O (Dansyl-GCLGL-OH)
28 | < 5% |  |  | CC(C)C[C@H](NC(=O)[C@H](CC(C)C)NC(=O)[C@@H](NC(=O)[C@H](CS)NC(=O)CNS(=O)(=O)c1cccc2c(N(C)C)cccc12)C(C)C)C(=O)O (Dansyl-GCVLL-OH)
29 | < 5% |  |  | CC(C)C[C@H](NC(=O)[C@H](CC(C)C)NC(=O)[C@H](CC(C)C)NC(=O)[C@H](CS)NC(=O)CNS(=O)(=O)c1cccc2c(N(C)C)cccc12)C(=O)O (Dansyl-GCLLL-OH)
30 | 45% | Active | 33 mM⁻¹ s⁻¹ | CC[C@H](C)[C@H](NC(=O)[C@@H](NC(=O)[C@H](CS)NC(=O)CNS(=O)(=O)c1cccc2c(N(C)C)cccc12)[C@@H](C)O)C(=O)N[C@@H](CC(C)C)C(=O)O (Dansyl-GCTIL-OH)
31 | 0% | inactive |  | CC(C)C[C@H](NC(=O)[C@@H]1CCCN1C(=O)[C@H](CC(N)=O)NC(=O)[C@H](CS)NC(=O)CNS(=O)(=O)c1cccc2c(N(C)C)cccc12)C(=O)O (Dansyl-GCNPL-OH)
32 | 0% | < 25% |  | CC(C)C[C@H](NC(=O)[C@H](CC(C)C)NC(=O)[C@H](CO)NC(=O)[C@H](CS)NC(=O)CNS(=O)(=O)c1cccc2c(N(C)C)cccc12)C(=O)O (Dansyl-GCSLL-OH)
33 | 22% | Active | 12 mM⁻¹ s⁻¹ | CC[C@H](C)[C@H](NC(=O)[C@H](CC(N)=O)NC(=O)[C@H](CS)NC(=O)CNS(=O)(=O)c1cccc2c(N(C)C)cccc12)C(=O)N[C@@H](CC(C)C)C(=O)O (Dansyl-GCNIL-OH)
34 | 0% | inactive |  | CC(C)C[C@H](NC(=O)[C@H](CS)NC(=O)CNC(=O)[C@H](CS)NC(=O)CNS(=O)(=O)c1cccc2c(N(C)C)cccc12)C(=O)O (Dansyl-GCGCL-OH)
35 | 0% | inactive |  | CC(C)C[C@H](NC(=O)[C@H](C)NC(=O)[C@H](Cc1cnc[nH]1)NC(=O)[C@H](CS)NC(=O)CNS(=O)(=O)c1cccc2c(N(C)C)cccc12)C(=O)O (Dansyl-GCHAL-OH)
36 | 0% | inactive |  | CC(C)C[C@H](NC(=O)[C@H](C)NC(=O)[C@@H](NC(=O)[C@H](CS)NC(=O)CNS(=O)(=O)c1cccc2c(N(C)C)cccc12)[C@@H](C)O)C(=O)O (Dansyl-GCTAL-OH)
37 | 0% |  |  | CC(C)C[C@H](NC(=O)[C@@H](NC(=O)[C@H](CO)NC(=O)[C@H](CS)NC(=O)CNS(=O)(=O)c1cccc2c(N(C)C)cccc12)C(C)C)C(=O)O (Dansyl-GCSVL-OH)
38 | < 5% | Active |  | CC[C@H](C)[C@H](NC(=O)[C@H](CC(C)C)NC(=O)[C@H](CS)NC(=O)CNS(=O)(=O)c1cccc2c(N(C)C)cccc12)C(=O)N[C@@H](CC(C)C)C(=O)O (Dansyl-GCLIL-OH)
39 | 0% | inactive |  | CC(C)C[C@H](NC(=O)[C@H](CO)NC(=O)[C@H](CS)NC(=O)[C@H](CS)NC(=O)CNS(=O)(=O)c1cccc2c(N(C)C)cccc12)C(=O)O (Dansyl-GCCSL-OH)
